The species named for experiment [1] is Homo sapiens. Kind of experiment: Selectivity ratio of IC50 for human RFC2 expressed in human HeLa R1-11 cells to IC50 for human PCFT4 expressed in human HeLa R1-11 cells. In kind it is cell-based.
The target of experiment [2] is T1, Proton-coupled folate transporter (Homo sapiens) (UniProt Q96NT5).
T1 sequence (whole entry): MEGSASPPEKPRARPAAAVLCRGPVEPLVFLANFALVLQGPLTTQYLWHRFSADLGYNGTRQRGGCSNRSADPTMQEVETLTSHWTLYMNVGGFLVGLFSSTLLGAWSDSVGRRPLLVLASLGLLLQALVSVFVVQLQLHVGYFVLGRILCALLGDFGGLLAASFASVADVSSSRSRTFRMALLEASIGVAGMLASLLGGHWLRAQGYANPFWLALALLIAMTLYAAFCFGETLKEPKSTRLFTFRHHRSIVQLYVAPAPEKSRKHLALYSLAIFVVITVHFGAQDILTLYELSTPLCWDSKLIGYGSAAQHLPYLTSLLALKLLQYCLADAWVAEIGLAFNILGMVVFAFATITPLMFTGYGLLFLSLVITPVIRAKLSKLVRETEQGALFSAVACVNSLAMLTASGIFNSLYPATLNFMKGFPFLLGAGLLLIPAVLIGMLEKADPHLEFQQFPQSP
As to the kind of experiment: Inhibition of human PCFT expressed in Chinese hamster R2/PCFT4 cells assessed as reduction in [3H]MTX uptake at pH 5.5 at 1 to 10 uM measured over 2 mins. In kind it is cell-based.

Experiment [3] has as its target T2, Proton-coupled folate transporter (Homo sapiens, UniProt Q96NT5).
T2 sequence (Q96NT5 whole entry): T1 sequence (whole entry)
As to the kind of experiment: Inhibition of human PCFT expressed in Chinese hamster R2/PCFT4 cells assessed as reduction in [3H]MTX uptake at pH 5.5 measured over 2 mins by Dixon plot analysis. Format: cell-based. The gist of the method: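 Competitor concentrations ranged from 0.05 to 0.5 μM. Ki was obtained by Dixon plot. Mean ± SE of four independent experiments.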

Experiment [4] is described as follows: Antiproliferative activity in Chinese hamster R2 cells deficient in RFC, PCFT, and FRalpha assessed as reduction in cell growth after 96 hrs by Cell-Titer Blue assay. In kind it is cell-based. The conditions noted are these: Cricetulus griseus, R2, 96 h.
The species named for experiment [5] is Homo sapiens. Kind of experiment: Selectivity ratio of IC50 for human RFC2 expressed in human HeLa R1-11 cells to IC50 for human FR2 expressed in human HeLa R1-11 cells. Format: cell-based.
For experiment [6], the target named is T3, Trifunctional purine biosynthetic protein adenosine-3 (Homo sapiens, UniProt P22102).
T3 sequence (P22102 whole entry): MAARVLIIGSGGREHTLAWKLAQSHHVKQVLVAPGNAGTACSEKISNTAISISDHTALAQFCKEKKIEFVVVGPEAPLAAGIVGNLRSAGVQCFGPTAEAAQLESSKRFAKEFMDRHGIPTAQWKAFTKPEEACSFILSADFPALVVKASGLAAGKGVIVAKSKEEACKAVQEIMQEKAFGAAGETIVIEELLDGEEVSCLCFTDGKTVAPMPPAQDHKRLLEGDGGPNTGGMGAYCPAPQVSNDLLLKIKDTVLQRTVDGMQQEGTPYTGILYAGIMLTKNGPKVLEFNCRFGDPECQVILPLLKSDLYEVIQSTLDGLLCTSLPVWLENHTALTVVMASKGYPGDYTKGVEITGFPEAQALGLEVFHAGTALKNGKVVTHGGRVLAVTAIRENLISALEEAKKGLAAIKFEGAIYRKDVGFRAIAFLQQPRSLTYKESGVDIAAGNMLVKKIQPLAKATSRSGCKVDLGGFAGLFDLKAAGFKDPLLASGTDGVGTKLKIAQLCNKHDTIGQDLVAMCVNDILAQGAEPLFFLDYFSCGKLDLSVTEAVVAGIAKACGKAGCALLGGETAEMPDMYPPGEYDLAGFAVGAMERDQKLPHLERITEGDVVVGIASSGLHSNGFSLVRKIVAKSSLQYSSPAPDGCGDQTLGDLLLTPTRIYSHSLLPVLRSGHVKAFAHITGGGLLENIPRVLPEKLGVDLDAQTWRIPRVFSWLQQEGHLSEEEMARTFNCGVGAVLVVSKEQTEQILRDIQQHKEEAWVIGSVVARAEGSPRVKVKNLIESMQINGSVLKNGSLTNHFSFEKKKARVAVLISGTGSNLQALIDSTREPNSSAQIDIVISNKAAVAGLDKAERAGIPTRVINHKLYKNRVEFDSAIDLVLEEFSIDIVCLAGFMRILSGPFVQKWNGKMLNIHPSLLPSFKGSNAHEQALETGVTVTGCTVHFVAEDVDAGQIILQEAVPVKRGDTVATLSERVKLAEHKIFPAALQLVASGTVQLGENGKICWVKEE
Kind of experiment: Inhibition of GARFTase in human IGROV1 cells assessed as decrease in incorporation of [14C(U)glycine into [14C]formyl GAR formation after 24 hrs. Format: cell-based.

Experiment [7] has as its system IGROV-1. Kind of experiment: Antiproliferative activity against FRalpha […] human IGROV1 KD10 cells after 96 hrs by Cell-Titer Blue assay. The conditions noted are these: IGROV-1, 96 h. In kind it is functional, cell-based.
The subject of experiment [8] is IGROV-1. As to the kind of experiment: Antiproliferative activity against human IGROV1 cells harboring non targeted control shRNA sequence after 96 hrs by Cell-Titer Blue assay. In kind it is functional, cell-based. The conditions noted are these: IGROV-1, 96 h.
Experiment [9] concerns the target T1, Proton-coupled folate transporter (Homo sapiens). As to the kind of experiment: Inhibition of human PCFT expressed in Chinese hamster R2/PCFT4 cells assessed as reduction in [3H]MTX uptake at pH 5.5 at 1 uM measured over 2 mins relative to control. Format: cell-based.
The target is the same in experiment [10]. Kind of experiment: Inhibition of human PCFT expressed in Chinese hamster R2/PCFT4 cells assessed as reduction in [3H]MTX uptake at pH 5.5 at 10 uM measured over 2 mins relative to control. Format: cell-based.
The target in experiment [11] is T4, Reduced folate transporter (Homo sapiens) (UniProt P41440).
T4 sequence (whole entry): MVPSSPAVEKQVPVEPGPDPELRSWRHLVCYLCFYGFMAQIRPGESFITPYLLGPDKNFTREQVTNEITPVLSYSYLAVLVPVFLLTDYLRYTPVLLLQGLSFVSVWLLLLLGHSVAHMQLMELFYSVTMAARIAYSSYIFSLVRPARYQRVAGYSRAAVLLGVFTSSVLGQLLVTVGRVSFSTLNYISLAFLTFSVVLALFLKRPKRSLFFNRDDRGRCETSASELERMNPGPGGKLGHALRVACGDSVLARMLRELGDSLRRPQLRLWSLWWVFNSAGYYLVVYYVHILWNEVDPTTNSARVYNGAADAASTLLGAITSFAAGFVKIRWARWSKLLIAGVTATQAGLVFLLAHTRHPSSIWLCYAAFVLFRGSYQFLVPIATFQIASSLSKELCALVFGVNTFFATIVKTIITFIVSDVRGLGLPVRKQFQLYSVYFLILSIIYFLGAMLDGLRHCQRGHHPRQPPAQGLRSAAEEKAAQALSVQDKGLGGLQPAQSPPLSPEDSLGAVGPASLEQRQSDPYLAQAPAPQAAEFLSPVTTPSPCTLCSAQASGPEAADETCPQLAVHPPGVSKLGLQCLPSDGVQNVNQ
Kind of experiment: Inhibition of human RFC2 expressed in human HeLa R1-11 cells assessed as reduction in [3H]MTX uptake at pH 7.2 at 10 uM measured over 2 mins relative to control. Format: cell-based.

Experiment [12] relates to IGROV-1. As to the kind of experiment: Antiproliferative activity against FRalpha […] human IGROV1 KD4 cells after 96 hrs by Cell-Titer Blue assay. The note with it: IGROV-1, 96 h. In kind it is functional, cell-based.
For the next experiment, the system named is A2780. As to the kind of experiment: Antiproliferative activity against human A2780 cells after 96 hrs by Cell-Titer Blue assay. In kind it is functional, cell-based. The note with it: A2780, 96 h.
The test system of experiment [13] is IGROV-1. As to the kind of experiment: Antiproliferative activity against wild type human IGROV1 cells after 96 hrs by Cell-Titer Blue assay. Format: functional, cell-based. The note with it: IGROV-1, 96 h.
For experiment [14], the target named is T4, Reduced folate transporter (Homo sapiens). Kind of experiment: Inhibition of human RFC2 expressed in human HeLa R1-11 cells assessed as reduction in [3H]MTX uptake at pH 7.2 at 1 uM measured over 2 mins relative to control. In kind it is cell-based.
Experiment [15] deals with Folate receptor beta (Homo sapiens) (UniProt P14207). As to the kind of experiment: Displacement of [3H]folic acid from human FRbeta expressed in Chinese hamster D4 cells at 10 to 1000 nM after 15 mins. Format: cell-based. In short, it runs like this:
(§1)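 RT16 (FRα) or D4 (FRβ) CHO cells at ~80% confluence were washed with PBS at 4 °C, then with pH 3.5 acetate buffer to strip bound folate, then HEPES-buffered saline pH 7.4. Cells were incubated with 50 nM [³H]folic acid plus competitor (10–1000 nM) for 15 min at 4 °C, washed, and solubilized in NaOH. Bound radioactivity was normalized to protein.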
A general note: Loss of bound radioactivity is the signal in a displacement assay; it reports binding, not function.

Experiment [16] concerns the target T4, Reduced folate transporter (Homo sapiens). As to the kind of experiment: Inhibition of human RFC2 expressed in human HeLa R1-11 cells assessed as reduction in [3H]MTX uptake at pH 7.2 at 10 uM measured over 2 mins relative to control.
In experiment [17] the target is Folate receptor alpha (Homo sapiens) (UniProt P15328). Kind of experiment: Displacement of [3H]folic acid from human FRalpha expressed in Chinese hamster RT16 cells at 10 to 1000 nM after 15 mins. Format: cell-based. In short, it runs like this: as §1
Sequence of Folate receptor alpha (Homo sapiens) (P15328 25-234 limits assumed): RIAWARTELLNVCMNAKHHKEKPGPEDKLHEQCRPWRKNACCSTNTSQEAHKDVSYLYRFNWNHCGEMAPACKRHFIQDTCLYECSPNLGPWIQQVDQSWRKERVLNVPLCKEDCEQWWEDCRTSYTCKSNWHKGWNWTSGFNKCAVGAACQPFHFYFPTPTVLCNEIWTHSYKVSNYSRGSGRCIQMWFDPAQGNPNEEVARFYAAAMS
The nature of experiment [18]: Binding affinity to human PCFT expressed in Chinese hamster R2/PCFT4 cells assessed as antiproliferative activity measured as reduction in cell growth after 96 hrs by Cell-Titer Blue assay.
The nature of experiment [19]: Binding affinity to human RFC expressed in Chinese hamster PC43-10 cells assessed as antiproliferative activity measured as reduction in cell growth after 96 hrs by Cell-Titer Blue assay.

Active and inactive are the calls of the source. The rule behind the calls is not given here. Bounds are passed on as bounds.

Sequence of Folate receptor beta (Homo sapiens) (P14207 17-230 limits assumed): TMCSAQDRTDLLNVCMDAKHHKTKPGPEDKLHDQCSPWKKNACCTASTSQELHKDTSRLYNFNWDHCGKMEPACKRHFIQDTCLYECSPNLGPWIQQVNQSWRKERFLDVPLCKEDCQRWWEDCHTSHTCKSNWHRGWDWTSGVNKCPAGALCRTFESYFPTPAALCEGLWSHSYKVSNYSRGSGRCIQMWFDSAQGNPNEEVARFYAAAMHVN

Broadly, the inhibition is the drop in the measured response relative to a control, in per cent. By Ki is commonly meant the equilibrium dissociation constant of an inhibitor or competing ligand from its target. The term IC50 denotes the concentration at which inhibition is half-maximal. For `Nc1nc2[nH]c(CCCc3ccc(C(=O)N[C@@H](CCC(=O)O)C(=O)O)c(F)c3)cc2c(=O)[nH]1`, the Ratio IC50 stood at 92 in the experiment filed under Homo sapiens [1] and 97 in the experiment filed under Homo sapiens [5]. Moreover, the inhibition entry in experiment [2] is “Active”. Besides, the Ki in experiment [3] came to 260 nM. Moreover, the IC50 in [4] is 140 nM; in experiment [6], 1 to 2.5 nM; in the experiment on IGROV-1 [7] it was 19.2 nM; in the experiment on IGROV-1 [8], 1.14 nM; in the experiment on IGROV-1 [12], 41 nM; with A2780, 2.14 nM. Moreover, the IC50 in the experiment on IGROV-1 [13] was 1.67 nM. Also, the inhibition in experiment [9] lay within 60 to 85%; in [10], 90 to 95%. Further, the inhibition entry in [11] and in [14] was “inactive” each time.

On to `Nc1nc2[nH]c(CCCc3csc(C(=O)N[C@@H](CCC(=O)O)C(=O)O)c3F)cc2c(=O)[nH]1`, for which the inhibition entry in experiment [2], in experiment [15] and in experiment [17] was “Active” throughout. For the same compound, in [3], the Ki is 70 nM. The IC50 is 20.5 nM in experiment [4]; 1.2 nM in experiment [6]; 42.2 nM in the experiment with IGROV-1 [7]; 5.61 nM in the experiment on IGROV-1 [8]; 85.6 nM in the experiment with IGROV-1 [12]; 7.6 nM with A2780. Further, half-maximal inhibition in the experiment on IGROV-1 [13] (IC50) was put at 6.92 nM. Also, the inhibition in experiment [9] was 60 to 85%; in experiment [10], 90 to 95%; in experiment [11], < 30%; in experiment [16], < 30%.

On to `Nc1nc2[nH]c(CCCc3csc(C(=O)N[C@@H](CCC(=O)O)C(=O)O)c3)cc2c(=O)[nH]1`, for which the inhibition result in experiment [2], in experiment [15], in [9], in [10] and in [17] was “Active” each time. In addition, the Ki in experiment [3] is 280 nM. Besides, the IC50 in experiment [4] came to 355 nM; in experiment [6] it was 1 nM; in the experiment on IGROV-1 [7] it was 30.3 nM; in the experiment on IGROV-1 [8], 12.8 nM; in experiment [18] it was 5.4 nM; in [19], 197 nM. Further, the IC50 in the experiment on IGROV-1 [12] is 80.5 nM; with A2780 it was 21.7 nM; with IGROV-1 [13], 12.1 nM. Further, the inhibition in experiment [11] and in experiment [16] was < 30% each time.

The values are drawn from ChEMBL document CHEMBL4308835, “Fluorine-Substituted Pyrrolo[2,3- d]Pyrimidine Analogues with Tumor Targeting via Cellular Uptake by Folate Receptor α and the Proton-Coupled Folate Transporter and Inhibition of de Novo Purine Nucleotide Biosynthesis” (J Med Chem, 2018).
